Legend:
healthy elderly subjects = assay: Monitoring of treatment‐emergent adverse events; type: in vivo, human; conditions: 16 mg oral, single dose; within 24 hours after administration
How it was run: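 Randomised, double-blind, placebo-controlled trial in healthy subjects aged ≥65 (n=48; 12 active:4 placebo per cohort, placebos pooled). Intranasal test compound 5.5, 11 or 22 mg or 0.9% NaCl b.i.d. for 7 days, 6 h between doses. The 11 mg active subjects later got one open-label oral 16 mg dose of the parent drug. Safety was tracked by TEAEs, nasal examination, vital signs, ECG and safety bloods.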

[1] = 4 mg/kg in mice; cited from earlier work

COc1ccc2c3c1O[C@H]1C[C@@H](O)C=C[C@@]31CCN(C)C2 [galantamine, reference compound]
TEAEs within 24 hours: All gastrointestinal disorders (healthy elderly subjects): 8 (66.7) number of subjects (percentage | TEAEs within 24 hours: Any events (healthy elderly subjects): 10 (83.3) number of subjects (percentage | TEAEs within 24 hours: Diarrhea (healthy elderly subjects): 1 (8.3) number of subjects (percentage | TEAEs within 24 hours: Nausea (healthy elderly subjects): 5 (41.7) number of subjects (percentage | TEAEs within 24 hours: Vomiting (healthy elderly subjects): 5 (41.7) number of subjects (percentage | brain‐to‐blood ratio [1]: 2.1
